Experimental data from different studies.
Target: Calcium/calmodulin-dependent protein kinase type II subunit gamma (CAMK2G, Homo sapiens, UniProt Q13555)

SMILES	effect on	action	method	concentration	endpoint	result
CNC(=O)c1cc(Oc2ccc(NC(=O)Nc3ccc(Cl)c(C(F)(F)F)c3)cc2)ccn1	cell-free assay	–	–	10 µM	inhibition	78%
COc1ccc2c(O[C@@H]3C[C@H]4C(=O)N[C@]5(C(=O)O)CC5/C=C\CCCCC[C@H](NC(=O)OC5CCCC5)C(=O)N4C3)cc(-c3csc(NC(=O)C(C)C)n3)nc2c1C (some centres unmarked)	cell-free assay	–	competition with immobilised ligand	1 µM	remaining binding	100%
N#CCCc1ccc2c(c1)-c1[nH]c3ccc([N+](=O)[O-])cc3c1CC(=O)N2	cell-free assay	–	–	0.5 µM	remaining signal	66%
C[C@@H]1CN(c2cc(-c3nn(C)c4ccc(OC5(C)CC5)cc34)ncn2)C[C@H](C)O1	cell-free assay	–	competition with immobilised ligand	1 µM	remaining binding	90%
CS(=O)(=O)CCNCc1ccc(-c2ccc3ncnc(Nc4ccc(OCc5cccc(F)c5)c(Cl)c4)c3c2)o1	cell-free assay	–	–	0.5 µM	remaining signal	111%
O=C(Nc1nccs1)C(c1cc(F)ccc1O)N1Cc2ccccc2C1=O (centres unmarked)	enzyme activity	inhibitor	–	1 µM	inhibition	9%
O=C1CCc2cc(Nc3cc(OC4CCOCC4)c([N+](=O)[O-])cc3Cl)ccc2N1	cell-free assay	–	competition with immobilised ligand	1 µM	remaining binding	100%
CC(C)(C)c1nc2c(s1)c1nc(N)ncc1c1ccc(NS(=O)(=O)c3c(F)cccc3F)c(F)c12	enzyme activity	inhibitor	radiometric	1 µM	remaining activity	118%
Cc1ccc(NC(=O)c2ccc(C)c(C(F)(F)F)c2)cc1C#Cc1nn(C2CCC(O)CC2)c2ncnc(N)c12 (centres unmarked)	cell-free assay	–	–	10 µM	remaining signal	90%
O=C(NC[C@@H]1[C@H]2CN(C(=O)OCc3cc(C(F)(F)F)cc(C(F)(F)F)c3)C[C@@H]12)c1ccc2[nH]nnc2c1	cell-free assay	–	competition with immobilised ligand	1 µM	remaining binding	85%
Cc1ccc(C(=O)Nc2ccc(CN3CCN(C)CC3)c(C(F)(F)F)c2)cc1C#Cc1cnc2cccnn12	cell-free assay	–	–	23.5 nM	remaining signal	98%
O=C1NC(=O)c2cc(Nc3ccc(F)cc3)c(Nc3ccc(F)cc3)cc21	cell-free assay	–	–	0.5 µM	remaining signal	101%
COc1ccc2cc(OCC3(C(=O)O)CN(C(=O)c4ccc(F)cc4)C3)ccc2c1	cell-free assay	–	competition with immobilised ligand	1 µM	remaining binding	100%
Cc1cc(NC(=O)c2cccc3cc(-c4cccc5[nH]nc(N)c45)ccc23)ccc1F	enzyme activity	inhibitor	–	0.1 µM	activity vs control	106%
CCN(CC)c1ccc(C2=NNC(=O)CC2C)cc1[N+](=O)[O-] (centres unmarked)	enzyme activity	inhibitor	–	10 µM	remaining activity	119%
Cc1sc(C(=O)NC2COC2)cc1-n1cc(NC(=O)Nc2c(F)cccc2Cl)cn1	enzyme activity	inhibitor	–	10 µM	remaining activity	102%
COc1cc(-c2cc(-c3ccc(N4CCNCC4)cc3)cnc2C)cc(OC)c1OC	enzyme activity	inhibitor	–	0.1 µM	inhibition	1%
CC/C(=N\NC(=O)NCc1cccc(O)c1)c1ccc(O)c(C)c1O	enzyme activity	inhibitor	–	0.1 µM	inhibition	-5.1%
CS(=O)(=O)c1cc(C2(NC(=O)c3cncc4c3cnn4-c3ccc(F)cc3)CC2)ccn1	cell-free assay	–	competition with immobilised ligand	1 µM	remaining binding	72%
CC(C)c1ccc(NC(=O)c2cccs2)c(-c2nc3ccccc3[nH]c2=O)c1	enzyme activity	inhibitor	–	1 µM	activity vs control	100%
